Screening results as filed in PubChem.
OX1R antag-1: OX1R (HCRTR1) antagonists, primary screen, fluorescence, CHO/OX1R cells, Fluo-8 calcium, orexin A. Orexin/Hypocretin receptor type 1 (Homo sapiens), O43613. Fluo-8 calcium fluorescence. inhibition, % at 5 µM. 330,000 tested, 0.43% active;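 active means inhibition above its plate's threshold, mean inhibition of all tested compounds on the plate plus 3 SD, cut at about 37% in these data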;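 further: 0% = orexin A challenge wells and 100% = SB-334867-A antagonist wells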
OX1R antag-2: antagonists of human orexin 1 receptor (OX1R); Orexin/Hypocretin receptor type 1 (Homo sapiens), O43613; OX1R-expressing cells, FRET antagonist read-out; inhibition, % at 6.6 µM; 330,000 tested, 1.8% active; AID 485270, 2010; in the data active means inhibition mostly above about 38%, no sharp cut-off; inactive means mostly below about 40%;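 further: 0% = agonist challenge alone and 100% = reference antagonist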
CHO parental Ca: ATP-evoked calcium signal inhibitors, parental CHO, primary screen, counter-screen for OX1R antagonist project, cell-based, fluorescence, Fluo-8 calcium dye | 330,000 tested, 0.63% active | inhibition, % at 5.6 µM | parental CHO-K1, ATP-induced calcium, Fluo-8 fluorescence;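 active means inhibition above that plate's mean sample inhibition plus 3 SD, cut at about 26% in these data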;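 further: 0% = ATP-challenged DMSO wells and 100% = DMSO wells without ATP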
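Material: parental CHO cells / Compound: single nominal dose of 5.6 µM per compound / Signal: Fluo-8 fluorescence / Replicates: singlicate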
GPR7 antag: GPR7 receptor antagonists, primary screen, cell-based, fluorescence, single concentration; Neuropeptides B/W receptor type 1 (Homo sapiens), P48145; GPR7-expressing cells, fluorescence antagonist assay; inhibition, % at 4.4 µM; 290,000 tested, 1.1% active; AID 1861, 2009; in the data active means inhibition above about 16%, passing the limit was not always enough;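 further: cells stimulated with the agonist NPW; 0% = agonist with vehicle and 100% = vehicle without agonist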
Target sequence (P48145 whole entry, looked up): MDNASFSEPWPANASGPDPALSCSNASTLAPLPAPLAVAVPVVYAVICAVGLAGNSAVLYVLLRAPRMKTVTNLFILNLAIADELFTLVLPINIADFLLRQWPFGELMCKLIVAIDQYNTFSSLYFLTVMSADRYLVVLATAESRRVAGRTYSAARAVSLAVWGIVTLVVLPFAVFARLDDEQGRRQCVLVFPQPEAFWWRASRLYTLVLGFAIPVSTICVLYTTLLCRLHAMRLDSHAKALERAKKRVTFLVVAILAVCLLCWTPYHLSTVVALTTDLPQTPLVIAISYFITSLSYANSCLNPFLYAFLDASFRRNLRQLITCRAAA
GalR3 antag: GalR3 antagonists in HEK293 cells, primary screen, cell-based, fluorescence readout | HEK293 GalR3-CNG cAMP membrane potential fluorescence; galR3 body fused to GalR1 C-terminus | 360,000 tested, 0.44% active | Galanin receptor type 3 (Homo sapiens), O60755 | inhibition, % at 3 µM;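 active means inhibition above the screen-wide average plus 3 SD, cut at about 13% in these data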;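 further: forskolin and galanin both at EC90 stimulate the cells; cAMP rise reported by CNG channel membrane potential dye signal; 0% = forskolin plus galanin with DMSO and 100% = forskolin alone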
Target sequence (O60755 1-299 limits assumed): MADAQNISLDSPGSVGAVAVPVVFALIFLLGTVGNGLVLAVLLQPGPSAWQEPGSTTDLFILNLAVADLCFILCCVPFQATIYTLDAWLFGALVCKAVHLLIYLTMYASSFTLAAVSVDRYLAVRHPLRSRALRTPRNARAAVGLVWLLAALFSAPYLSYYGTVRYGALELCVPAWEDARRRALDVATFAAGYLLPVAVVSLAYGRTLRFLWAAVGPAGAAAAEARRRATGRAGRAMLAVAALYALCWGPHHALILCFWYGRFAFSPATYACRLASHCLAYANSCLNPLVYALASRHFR
Numbers without * were called inactive; · = no result given. Shown are actives, neighbours in structure and some others; about 3.1% of the full set was active somewhere.

SMILES	OX1R antag-1	OX1R antag-2	CHO parental Ca	GPR7 antag	GalR3 antag
COc1ccc(Cl)cc1Nc1cc(C)nc2ncnn12	·	·	·	·	0
COCCCN1C(=O)c2ccc(C(=O)NCc3ccccn3)cc2C1=O	6	39*	3	-10	-6
O=C(Cc1ccc(Cl)cc1)Nc1cccc(S(=O)(=O)Nc2ccccc2F)c1	-21	7	-22	-3	-3
CN(C)S(=O)(=O)c1ccc2c(c1)/C(=C/c1cc3c([nH]1)CCCC3)C(=O)N2	29	-3	36*	·	·
Cc1ccc(-n2[nH]c3c4c(ccc3c2=O)C(=O)c2ccccc2C4=O)cc1	-4	9	-5	0	-4
COc1ccccc1NC(=O)c1cc(C(=O)Nc2ccccc2OC)cc([N+](=O)[O-])c1	-31	1	-10	1	-8
C=CCn1c(NC(=O)c2ccccc2Cl)c(C#N)c2nc3ccccc3nc21	-3	69*	8	1	-4
COc1ccc(/[N+]([O-])=C/c2ccco2)cc1	-3	4	0	·	-4
COC(=O)c1ccc(COC(=O)c2ccccc2OC)cc1	-13	22	1	2	-3
O=C(CSc1ccc2c(c1)OCCO2)Nc1ncccc1O	-8	17	0	·	-6
O=C(C1CCCN(c2ncnc3c2nc2n3CCCCC2)C1)N1CCN(c2ccc(Cl)cc2)CC1 (stereo not drawn)	-19	6	-11	14	-6
COc1ccc(-c2coc3c(C(=O)NCc4ccc(F)c(F)c4)cccc23)c(C)c1	·	·	·	·	-8
COc1ccc(S(=O)(=O)N2CCN(c3ccc(C)cc3C)CC2)cc1OC	-25	14	36*	-26	2
Oc1c(I)cc(Cl)c2cccnc12	49*	61*	41*	-5	0
Cn1cccc1/C=C1\SC(=Nc2ccc(O)cc2)NC1=O	-13	15	-23	21*	2
CC1(C)Cc2c(sc(NC(=O)COc3cccc4ccccc34)c2C#N)C(C)(C)N1	26	9	82*	-8	-3
CCN1CCN(Cc2nc3ccc([N+](=O)[O-])cc3c(=O)n2-c2ccc(OC)cc2OC)CC1	1	34*	-15	7	-8
O=C(/C=C/c1cccc(C(F)(F)F)c1)Nc1cccc(C(F)(F)F)c1	31	36*	-5	-6	-9
COCCNC(=O)C1(C)CCN(C(=O)c2sccc2C)C1 (stereo not drawn)	·	·	·	·	-8
COc1ccc(S(=O)(=O)N(Cc2cccs2)C2CCCC2)cc1	54*	44	44*	-21	2
CCN(CC)S(=O)(=O)c1cccc(N=NC2=C(O)CCCC2=O)c1	-17	12	-2	-9	8
Cc1nc2ccc(NC(=O)c3ccc4ccccc4n3)cc2s1	0	65*	-17	-8	-2
CCC/C=C/c1ccc(CN2C(C(C)C)C(=O)N(Cc3cn(CCC4OCCCO4)nn3)CCS2(=O)=O)cc1 (stereo not drawn)	·	·	·	·	1
O=C(O)c1ccc(S(=O)(=O)c2ccc3c(c2)C(=O)N(CC2CCCO2)C3=O)cc1 (stereo not drawn)	-2	42	1	17	-3
Cn1c(=O)c2[nH]c(Cc3cccc(O)c3)nc2n(C)c1=O	·	·	·	·	5
SMILES	OX1R antag-1	OX1R antag-2	CHO parental Ca	GPR7 antag	GalR3 antag
CC(C)C[C@@H]1COc2cc(F)ccc2S(=O)(=O)N1	·	·	·	·	-2
CCc1nc2ccc(C(=O)NCCCn3ccnc3)cn2c1N(C)C(=O)C1CCCCC1	·	·	·	·	-6
COc1ccc(C(=O)Nc2cccc3c2CCCC3)c(OC)c1	18	57*	-38	·	-1
CCOC(=O)CSc1nc(N2CCOCC2)c2c(c1C#N)CC(C)(C)N(C)C2	-31	46*	-27	-15	-5
CCOC(=O)C1CCN(C(=O)c2ccc3c(c2)OCO3)CC1	-3	10	57*	-3	-4
O=C(OCc1cn([C@@H]2C[C@H](c3ccccc3)N(Cc3cccs3)C[C@H]2O)nn1)c1ccccc1	·	·	·	·	-6
NS(=O)(=O)c1ccc(CNC(=O)Cc2ccccc2F)cc1	-8	4	-6	1	-5
Cc1ccc(Nc2nc(NCc3ccco3)c3ccccc3n2)cc1	47*	33	56*	34*	-11
O=C(NC1CCCC1)c1cc(COc2ccc3ncccc3c2)on1	31	24	52*	2	·
CCOC(=O)Cn1c(=N)n(CCOc2ccc(OC)cc2)c2ccccc21	-31	-2	-18	4	·
CCOC(=O)c1sc(NC(=O)c2ccc(C)o2)nc1C	19	54*	-20	-10	0
O=c1[nH]c(=S)[nH]c2c1C(C1CCCCC1)OC(C1CCCCC1)C2 (stereo not drawn)	·	·	·	·	1
Cc1nnc(N/N=C/c2cccc(OCc3ccc(Cl)c(Cl)c3)c2)n1N	-6	44*	-9	-5	-8
COc1cccc(NC(=O)CN(C)C(=O)CN2C(=O)c3ccc([N+](=O)[O-])cc3C2=O)c1	-2	48*	-13	·	-4
CCCCn1c(N)c(N(Cc2ccccc2OC)C(=O)COc2ccccc2OC)c(=O)[nH]c1=O	-12	25	-13	·	-5
c1ccc(CNc2c3ccccc3nc3ccccc23)cc1	-23	5	-8	5	-14
COc1ccc(-c2csc(NC(=O)c3ccccc3NS(=O)(=O)c3ccc(C)cc3)n2)cc1	11	43*	7	27*	-1
COC(=O)c1ccc2c(c1)C(C)(C)C(/C=C/c1ccc(OC)c(OC)c1OC)=[N+]2C	5	7	8	3	9
Cc1cccn2c(=O)c3cc(C(=O)NCc4ccc(F)cc4)c(=N)n(CCCN4CCOCC4)c3nc12	·	·	·	·	3
COC(CNC(=O)c1ccc2nc3ccccc3c(=O)n2c1)OC	-14	38*	-9	1	-13
CCO/C(C)=N/n1c2nc3ccccc3nc2c2c(=O)n(CC(C)C)c(C)nc21	-26	73*	-9	5	-3
CCNc1nc(NCC)nc(N/N=C/c2ccc([N+](=O)[O-])o2)n1	16	54*	-6	-4	-6
CCCCn1c(=NC(=O)c2ccco2)c(C(=O)OCC)cc2c(=O)n3ccccc3nc21	-13	76*	-20	-3	-5
Cc1c(CN2CCN(c3ncc(Cc4ccccc4)cn3)CC2)c(=O)n(-c2ccccc2)n1C	·	·	·	·	-8
Cc1cc(SCC(=O)N2CCC(c3noc4ccc(F)cc34)CC2)nc2ccccc12	-27	49*	-11	-2	-7
CCc1cccc(NC(=O)C2CCCN(S(=O)(=O)c3cccs3)C2)c1 (stereo not drawn)	6	52*	-25	4	-11
